Data on two molecules can be found in ChEMBL document CHEMBL1240482, “Synthesis and antiproliferative evaluation of certain indeno[1,2-c]quinoline derivatives. Part 2” (J Med Chem, 2010).

Active and inactive are the calls of the source. The calls are words filed in the database; no cut-off is given here.

In data set [1] the test system is Detroit 551. Description: Selectivity index, ratio of IC50 for human Detroit 551 cells to IC50 for human SKHep cells. Type of data set: functional.
Data set [2] relates to Detroit 551. Description: Selectivity index, ratio of IC50 for human Detroit 551 cells to IC50 for human A549 cells. The class given is functional.
Data set [3] concerns the target T1, DNA topoisomerase 1 (Homo sapiens) (UniProt P11387).
T1 sequence (whole entry): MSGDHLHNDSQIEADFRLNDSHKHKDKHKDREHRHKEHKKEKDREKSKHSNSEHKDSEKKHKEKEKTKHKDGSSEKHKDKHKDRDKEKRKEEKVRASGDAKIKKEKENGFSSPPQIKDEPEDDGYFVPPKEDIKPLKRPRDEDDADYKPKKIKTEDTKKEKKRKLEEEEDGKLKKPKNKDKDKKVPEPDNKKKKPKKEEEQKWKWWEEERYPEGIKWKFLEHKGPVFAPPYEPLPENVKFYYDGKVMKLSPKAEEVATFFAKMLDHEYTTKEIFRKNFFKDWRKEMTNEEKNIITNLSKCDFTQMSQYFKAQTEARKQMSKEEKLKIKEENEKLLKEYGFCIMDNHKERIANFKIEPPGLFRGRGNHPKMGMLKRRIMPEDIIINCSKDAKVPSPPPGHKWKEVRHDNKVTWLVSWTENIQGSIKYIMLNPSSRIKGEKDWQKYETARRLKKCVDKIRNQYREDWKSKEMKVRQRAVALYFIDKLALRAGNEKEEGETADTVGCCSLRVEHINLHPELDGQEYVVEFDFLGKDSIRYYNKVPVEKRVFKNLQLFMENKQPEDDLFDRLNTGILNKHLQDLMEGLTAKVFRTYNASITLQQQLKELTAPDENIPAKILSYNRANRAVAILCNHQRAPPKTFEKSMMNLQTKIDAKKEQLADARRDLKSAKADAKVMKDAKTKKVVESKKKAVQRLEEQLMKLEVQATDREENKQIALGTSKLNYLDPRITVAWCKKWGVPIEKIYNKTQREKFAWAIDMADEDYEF
Kind of data set: Inhibition of human topoisomerase 1 assessed as decrease in pBR322 mobility on agarose gel at 10 uM by electrophoresis. The procedure, abridged:
(§1)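 Enzyme preincubated with compound before DNA addition; reaction run 30 min at 37 °C and stopped with SDS. Products resolved on 1% agarose, stained with ethidium bromide, quantified by densitometry.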

Data set [4] relates to SAS. Kind of data set: Selectivity index, ratio of IC50 for human Detroit 551 cells to IC50 for human SAS cells. Type of data set: functional.
Data set [5] deals with HeLa. Description: Cytotoxicity against human HeLa cells after 48 hrs by MTT assay. The class given is functional. The procedure, abridged: (§2)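 Cells grown in DMEM with 10% FBS at 37 °C and 5% CO2, seeded at 5 × 10^3 per well and allowed 24 h before drug. Serial dilutions from DMSO stocks applied for 48 h. MTT (2 mg/mL in PBS) added for 2 h, formazan dissolved in DMSO, absorbance read at 570 nm. GI50 interpolated by linear regression from at least three points in the 20-80% range; three independent experiments.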
On the technique in general: Tetrazolium dyes change colour on reduction, which living cells bring about.

The subject of data set [6] is Detroit 551. Description: Selectivity index, ratio of IC50 for human Detroit 551 cells to IC50 for human BT-483 cells. The class given is functional.
Data set [7] concerns HeLa. Description: Selectivity index, ratio of IC50 for human Detroit 551 cells to IC50 for human HeLa cells. The class given is functional.
The subject of the next data set is PC-3. Kind of data set: Cytotoxicity against human PC3 cells after 48 hrs by MTT assay. The class given is functional. Particulars: PC-3, 48 h. The procedure, abridged: as §2
In a further data set the test system is Nucleic Acid. Kind of data set: Binding affinity to pBR322. The class given is nucleic-acid assay. Particulars: Escherichia coli.
The test system of data set [8] is SAS. Kind of data set: Cytotoxicity against human SAS cells after 48 hrs by MTT assay. The class given is functional. The procedure, abridged:
as §2

The nature of data set [9]: Inhibition of human topoisomerase 2 assessed as decrease in pBR322 mobility on agarose gel by electrophoresis. The procedure, abridged:
as §1

A further data set deals with A549. Kind of data set: Cytotoxicity against human A549 cells after 48 hrs by MTT assay. The class given is functional. As to conditions: A549, 48 h. The procedure, abridged:
as §2

The nature of data set [10]: Cytotoxicity against human SKHep cells after 48 hrs by MTT assay. The class given is functional. The procedure, abridged:
as §2

The target of the next data set is T2, DNA topoisomerase 1 (Homo sapiens, UniProt P11387).
T2 sequence (P11387 whole entry): T1 sequence (whole entry)
Kind of data set: Inhibition of human topoisomerase 1 assessed as decrease in pBR322 mobility on agarose gel by electrophoresis. The procedure, abridged: as §1

The next data set is filed under the species Homo sapiens. Description: Inhibition of human topoisomerase 2 assessed as decrease in pBR322 mobility on agarose gel at 10 uM by electrophoresis. The procedure, abridged: as §1
Data set [11] can be described thus: Cytotoxicity against human BT-483 cells after 48 hrs by MTT assay. The class given is functional. Particulars: BT-483, 48 h. The procedure, abridged:
as §2

Data set [12] in a line: Cytotoxicity against human Detroit 551 cells after 48 hrs by MTT assay. Type of data set: cell-based. The procedure, abridged:
as §2

Data set [13] deals with Detroit 551. Kind of data set: Selectivity index, ratio of IC50 for human Detroit 551 cells to IC50 for human PC3 cells. Type of data set: functional.

In general, inhibition refers to the drop in the measured response relative to a control, in per cent. As usually defined, the IC50 is the midpoint of a concentration-inhibition curve. Consider `COc1ccc2c(c1)/C(=N\OCCN1CCCCC1)c1c-2cnc2ccccc12`, for which the RatioGI50 is given as 1.2 in the data set with Detroit 551 [1]; 0.74 in the data set with Detroit 551 [2]; 0.88 in the data set on SAS [4]; 1.22 in the data set with Detroit 551 [6]; 2.36 in the data set on HeLa [7]; 0.99 in the data set with Detroit 551 [13]. Further, the inhibition in data set [3] amounted to 28%; in the data set filed under Homo sapiens it was 50%. The GI50 is 2.67 µM in the data set on HeLa [5] (read-out: GI50); 2.69 µM with HeLa [5] (read-out: pGI50 (converted)); 6.38 µM in the data set with PC-3; 7.18 µM in the data set with SAS [8]; 8.48 µM in the data set on A549; 5.26 µM in [10]. In [11], this molecule had a GI50 of 5.17 µM. The outcome in the data set on Nucleic Acid was Active. Further, the IC50 came out at 10.1 µM in data set [9] and 16.5 µM on DNA topoisomerase 1. Also, the GI50 at 48 h in data set [12] was 6.3 µM.
In the case of `COc1ccc2c(c1)/C(=N\OCCN(C)C)c1c-2c(O)nc2ccccc12`, the RatioGI50 in the data set with Detroit 551 [1] turned out to be 3.75; with Detroit 551 [2], 9.6; in the data set on SAS [4], 8.73; in the data set with Detroit 551 [6] it was 2.38; with HeLa [7], 41.74; with Detroit 551 [13], 1.8. The figures for the inhibition (in data set [3]; in the data set listed under Homo sapiens) were 73% and 46%, respectively. Further, the GI50 was 0.23 µM with HeLa [5] (read-out: GI50); 0.229 µM with HeLa [5] (read-out: pGI50 (converted)); 5.34 µM with PC-3; 1.1 µM with SAS [8]; 1 µM in the data set on A549; 2.56 µM in [10]. In data set [11], this molecule yielded a GI50 of 4.04 µM. For the same molecule, the result in the data set with Nucleic Acid was Active. The results for the IC50 (in data set [9]; on DNA topoisomerase 1) were 10.2 µM and 7.4 µM, respectively. The molecule further returned a GI50 at 48 h in [12] of 9.6 µM.
